Series [1] concerns Mus musculus. Briefly: Neurotoxicity in F1 albino mouse assessed as minimal motor impairment at 300 mg/kg, ip after 1 hr by rotorod test. The format is toxicity, organism-based. Set-up: dose 300 mg/kg, route intraperitoneal. Particulars: in vivo. Put shortly:
(§1)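 Male albino F-1 mice (18–25 g), groups of 1–5 (rotorod 2–8). Compound given ip as a suspension in 0.5% methylcellulose at 30, 100 and 300 mg/kg. Seizures by maximal electroshock or subcutaneous pentylenetetrazole; neurotoxicity by rotorod. Read at 0.5 and 4 h, with some at 0.25, 1 and 2 h. Value is the minimum active dose, with protected (or toxic)/tested animals.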

Series [2] has as its system Mus musculus. The series is described as follows: Neurotoxicity in F1 albino mouse assessed as minimal motor impairment at 300 mg/kg, ip after 4 hrs by rotorod test. Type of series: toxicity, organism-based. More on the design: dose 300 mg/kg, route intraperitoneal. To be noted: in vivo. The method in brief: as §1
For series [3], the target named is T1, Adenosine receptor A3 (Homo sapiens, UniProt P0DMS8).
T1 sequence (P0DMS8 whole entry): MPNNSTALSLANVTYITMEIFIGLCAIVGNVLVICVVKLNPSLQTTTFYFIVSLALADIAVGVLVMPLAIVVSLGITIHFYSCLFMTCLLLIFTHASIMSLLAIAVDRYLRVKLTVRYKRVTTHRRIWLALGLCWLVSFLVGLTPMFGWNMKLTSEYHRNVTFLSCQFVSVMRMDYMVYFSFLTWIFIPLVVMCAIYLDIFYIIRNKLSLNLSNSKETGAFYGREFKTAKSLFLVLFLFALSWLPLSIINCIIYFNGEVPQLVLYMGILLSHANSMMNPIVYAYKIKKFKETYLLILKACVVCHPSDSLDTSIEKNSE
The series is described as follows: Displacement of [3H]PSB-11 from human recombinant adenosine A3 receptor expressed in CHO cells. The format is cell-based.

Series [4] deals with Rattus norvegicus. Briefly: Anticonvulsant activity in Sprague-Dawley albino rat assessed as protection against subcutaneous pentylenetetrazole-induced seizures at 50 mg/kg, po after 0.5 hrs. The format is functional, organism-based. More on the design: dose 50 mg/kg. The method in brief:
(§2)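 Male Sprague-Dawley albino rats (100–150 g), groups of 4. Oral suspension in 0.5% methylcellulose/water. Protection assessed by maximal electroshock or subcutaneous pentylenetetrazole; motor impairment by rotorod. Time points 0.25–4 h. Value is protected (or toxic)/tested animals.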

Series [5] deals with Rattus norvegicus. Briefly: Anticonvulsant activity in Sprague-Dawley albino rat assessed as protection against maximal electroshock-induced seizures at 30 mg/kg, po after 2 hrs. More on the design: dose 30 mg/kg. Type of series: functional, organism-based. The method in brief:
as §2

Series [6] concerns Mus musculus. Briefly: Neurotoxicity in F1 albino mouse assessed as minimal motor impairment at 300 mg/kg, ip after 0.5 hrs by rotorod test. The format is toxicity, organism-based. Set-up: dose 300 mg/kg, route intraperitoneal. To be noted: in vivo. The method in brief: as §1
Series [7] has as its system Rattus norvegicus. Briefly: Anticonvulsant activity in Sprague-Dawley albino rat assessed as protection against subcutaneous pentylenetetrazole-induced seizures at 50 mg/kg, po after 0.25 hrs. Type of series: functional, organism-based. Set-up: dose 50 mg/kg. The method in brief:
as §2

Series [8] relates to Rattus norvegicus. The series is described as follows: Anticonvulsant activity in Sprague-Dawley albino rat assessed as protection against subcutaneous pentylenetetrazole-induced seizures at 50 mg/kg, po after 2 hrs. Type of series: functional, organism-based. More on the design: dose 50 mg/kg. Put shortly:
as §2

Series [9] has as its system Rattus norvegicus. The series is described as follows: Anticonvulsant activity in Sprague-Dawley albino rat assessed as protection against maximal electroshock-induced seizures at 30 mg/kg, po after 1 hr. Set-up: dose 30 mg/kg. The format is functional, organism-based. The method in brief:
as §2

For series [10], the target named is T2, Adenosine receptor A3 (Homo sapiens) (UniProt P0DMS8).
T2 sequence (whole entry): T1 sequence (P0DMS8 whole entry)
Briefly: Displacement of [3H]PSB-11 from human recombinant adenosine A3 receptor expressed in CHO cells at 10 uM. The format is cell-based. The method in brief: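 CHO cell membranes expressing the human receptor. Radioligands: A1 [3H]CCPA; A2B [3H]ZM241385 or [3H]PSB-603; A3 [3H]PSB-11. […] Potent compounds run at 6–7 concentrations spanning 3 orders of magnitude; Ki ± SEM.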

The test system of series [11] is Rattus norvegicus. Briefly: Anticonvulsant activity in Sprague-Dawley albino rat assessed as protection against maximal electroshock-induced seizures at 30 mg/kg, po after 0.5 hrs. Type of series: functional, organism-based. Set-up: dose 30 mg/kg. The method in brief: as §2
The subject of series [12] is Mus musculus. The series is described as follows: Anticonvulsant activity in F1 albino mouse assessed as protection against maximal electroshock-induced seizures at 300 mg/kg, ip after 4 hrs. Type of series: functional, organism-based. More on the design: dose 300 mg/kg. Put shortly: as §1
Series [13] deals with Adenosine receptor A2a (Rattus norvegicus, UniProt P30543). The series is described as follows: Displacement of [3H]MSX-2 from adenosine A2A receptor in rat brain striatal membrane. Type of series: cell membranes.
Adenosine receptor A2a, sequence (P30543 whole entry): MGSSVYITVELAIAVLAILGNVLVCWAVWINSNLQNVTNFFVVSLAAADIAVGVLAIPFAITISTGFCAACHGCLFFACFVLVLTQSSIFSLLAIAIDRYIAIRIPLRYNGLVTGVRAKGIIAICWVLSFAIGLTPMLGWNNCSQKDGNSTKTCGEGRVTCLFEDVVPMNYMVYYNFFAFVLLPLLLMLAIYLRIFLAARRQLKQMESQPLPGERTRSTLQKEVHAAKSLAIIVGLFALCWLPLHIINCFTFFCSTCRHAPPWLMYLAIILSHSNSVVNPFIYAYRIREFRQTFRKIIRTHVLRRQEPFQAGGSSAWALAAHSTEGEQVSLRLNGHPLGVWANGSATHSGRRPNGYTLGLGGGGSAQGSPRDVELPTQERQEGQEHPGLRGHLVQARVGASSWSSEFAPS
In series [14] the test system is Mus musculus. Briefly: Anticonvulsant activity in F1 albino mouse assessed as protection against maximal electroshock-induced seizures at 300 mg/kg, ip after 1 hr. The format is functional, organism-based. Set-up: dose 300 mg/kg. The method in brief:
as §1

The source made the active and inactive calls. The calls are words filed in the database; no cut-off is given here.

As for `Cn1c(=O)c2c(nc3n2CCCN3CC2CC2)n(C)c1=O`, the Activity result in series [1] is listed as “Non-toxic”; in series [2] it was “Non-toxic”; in series [6], “Toxic”. The Ki in [3] was over 10000 nM; in [13], 980 nM. Moreover, the result in [4], in series [5], in series [7], in series [8], in series [9] and in [11] was inactive. Also, the result in series [12] and in series [14] was inactive. The inhibition in series [10] was determined as 1%.

(Values after ChEMBL document CHEMBL2150901, “Synthesis and biological activity of tricyclic cycloalkylimidazo-, pyrimido- and diazepinopurinediones” (Eur J Med Chem, 2011).)
